Data: ChEMBL document CHEMBL1124925, “Anticandidal properties of N3-(4-methoxyfumaroyl)-L-2,3-diaminopropanoic acid oligopeptides” (1990)
Converted amounts (≈) assume the structure as drawn.

Test system: Candida albicans
Experiment: In vitro antifungal activity against 16 clinical strains of Candida albicans.
Type: functional
Outline: (§1)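 MIC by serial dilution in liquid YNB medium containing sodium glutamate, inoculated at 10^4 cells/mL; growth read turbidimetrically at 660 nm after 24 h at 30 °C. Strains were 16 fresh clinical isolates collected at the Medical Academy of Gdansk plus standard strain ATCC 26278.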

Row | Structure (SMILES) | MIC [µg/mL]
1 | COC(=O)/C=C/C(=O)NC[C@H](NC(=O)[C@@H](N)CCSC)C(=O)N[C@@H](CCSC)C(=O)O | 0.15 (≈ 0.313 µM)
2 | COC(=O)/C=C/C(=O)NC[C@H](NC(=O)[C@H](CCSC)NC(=O)[C@@H](N)CCSC)C(=O)O | 0.1 (≈ 0.209 µM)
3 | CCC[C@H](NC(=O)[C@@H](N)CCCCN)C(=O)N[C@@H](CNC(=O)/C=C/C(=O)OC)C(=O)O | 0.01 (≈ 0.0225 µM)
4 | CCC[C@H](NC(=O)[C@H](CNC(=O)/C=C/C(=O)OC)NC(=O)[C@@H](N)CCC)C(=O)O | 0.01 (≈ 0.0241 µM)
5 | COC(=O)/C=C/C(=O)NC[C@H](N)C(=O)N[C@@H](CCSC)C(=O)N[C@@H](C)C(=O)O | 0.1 (≈ 0.239 µM)
6 | COC(=O)/C=C/C(=O)NC[C@H](NC(=O)[C@H](CCSC)NC(=O)[C@H](CCSC)NC(=O)[C@@H](N)CNC(=O)/C=C/C(=O)OC)C(=O)O | 0.25 (≈ 0.369 µM)
7 | CCC[C@H](NC(=O)[C@@H](N)CCSC)C(=O)N[C@@H](CNC(=O)/C=C/C(=O)OC)C(=O)O | 0.05 (≈ 0.112 µM)

Test system: Saccharomyces cerevisiae
Experiment: In vitro for antifungal activity against Saccharomyces cerevisiae ATCC 9763.
Type: functional

Row | Structure (SMILES) | MIC [µg/mL]
8 | CCC[C@H](NC(=O)[C@H](CNC(=O)/C=C/C(=O)OC)NC(=O)[C@@H](N)CCC)C(=O)O | 50 (≈ 121 µM)

Test system: Saccharomyces cerevisiae
Experiment: Tested in vitro for antifungal activity against Saccharomyces cerevisiae ATCC 9763.
Type: functional

Row | Structure (SMILES) | MIC [µg/mL]
9 | COC(=O)/C=C/C(=O)NC[C@H](NC(=O)[C@H](CCSC)NC(=O)[C@@H](N)CCSC)C(=O)O | 37.5 (≈ 78.4 µM)

Test system: Candida albicans
Experiment: In vitro antifungal activity against Candida albicans ATCC 26278.
Type: functional
Outline: as §1

Row | Structure (SMILES) | MIC [µg/mL]
10 | COC(=O)/C=C/C(=O)NC[C@H](NC(=O)[C@@H](N)CCSC)C(=O)N[C@@H](CCSC)C(=O)O | 0.3 (≈ 0.627 µM)
11 | COC(=O)/C=C/C(=O)NC[C@H](NC(=O)[C@H](CCSC)NC(=O)[C@@H](N)CCSC)C(=O)O | 0.25 (≈ 0.522 µM)
12 | CCC[C@H](NC(=O)[C@@H](N)CCCCN)C(=O)N[C@@H](CNC(=O)/C=C/C(=O)OC)C(=O)O | 0.025 (≈ 0.0564 µM)
13 | CCC[C@H](NC(=O)[C@H](CNC(=O)/C=C/C(=O)OC)NC(=O)[C@@H](N)CCC)C(=O)O | 0.05 (≈ 0.121 µM)
14 | COC(=O)/C=C/C(=O)NC[C@H](N)C(=O)N[C@@H](CCSC)C(=O)N[C@@H](C)C(=O)O | 0.25 (≈ 0.597 µM)
15 | COC(=O)/C=C/C(=O)NC[C@H](NC(=O)[C@H](CCSC)NC(=O)[C@H](CCSC)NC(=O)[C@@H](N)CNC(=O)/C=C/C(=O)OC)C(=O)O | 0.25 (≈ 0.369 µM)
16 | CCC[C@H](NC(=O)[C@@H](N)CCSC)C(=O)N[C@@H](CNC(=O)/C=C/C(=O)OC)C(=O)O | 0.125 (≈ 0.28 µM)

Test system: Candida albicans
Experiment: Tested for its rate of transport in Candida albicans ATCC 26278.
Type: functional

Row | Structure (SMILES) | Transport rate [nM/min/mg]
17 | CCC[C@H](NC(=O)[C@H](CNC(=O)/C=C/C(=O)OC)NC(=O)[C@@H](N)CCC)C(=O)O | 2.9

Test system: Candida albicans
Experiment: Tested for its intracellular cleavage rate in Candida albicans ATCC 26278.
Type: functional
Outline: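 Cell-free extract came from cells grown overnight on Sabouraud medium at 30 °C with vigorous shaking. Cells were washed and extracted in 0.05 M phosphate buffer, pH 6.5; protein was measured by Lowry (Layne modification). Peptides at 200 μM in 0.005 M phosphate buffer were incubated with extract at 30 °C for 30 min. Samples were taken every 10 min and released amino acid was measured by Cd-ninhydrin.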

Row | Structure (SMILES) | Cleavage rate [nM/min/mg]
18 | COC(=O)/C=C/C(=O)NC[C@H](NC(=O)[C@@H](N)CCSC)C(=O)N[C@@H](CCSC)C(=O)O | 4.8
19 | COC(=O)/C=C/C(=O)NC[C@H](NC(=O)[C@H](CCSC)NC(=O)[C@@H](N)CCSC)C(=O)O | 4.9
20 | CCC[C@H](NC(=O)[C@@H](N)CCCCN)C(=O)N[C@@H](CNC(=O)/C=C/C(=O)OC)C(=O)O | 51
21 | CCC[C@H](NC(=O)[C@H](CNC(=O)/C=C/C(=O)OC)NC(=O)[C@@H](N)CCC)C(=O)O | 8.9
22 | COC(=O)/C=C/C(=O)NC[C@H](N)C(=O)N[C@@H](CCSC)C(=O)N[C@@H](C)C(=O)O | 4.9
23 | COC(=O)/C=C/C(=O)NC[C@H](NC(=O)[C@H](CCSC)NC(=O)[C@H](CCSC)NC(=O)[C@@H](N)CNC(=O)/C=C/C(=O)OC)C(=O)O | 5.8
24 | CCC[C@H](NC(=O)[C@@H](N)CCSC)C(=O)N[C@@H](CNC(=O)/C=C/C(=O)OC)C(=O)O | 17.3

Test system: Candida epidermidis
Experiment: In vitro antifungal activity against Candida epidermidis OBS 6023.

Row | Structure (SMILES) | MIC [µg/mL]
25 | COC(=O)/C=C/C(=O)NC[C@H](NC(=O)[C@@H](N)CCSC)C(=O)N[C@@H](CCSC)C(=O)O | 110 (≈ 230 µM)
26 | COC(=O)/C=C/C(=O)NC[C@H](NC(=O)[C@H](CCSC)NC(=O)[C@@H](N)CCSC)C(=O)O | 125 (≈ 261 µM)
27 | CCC[C@H](NC(=O)[C@@H](N)CCCCN)C(=O)N[C@@H](CNC(=O)/C=C/C(=O)OC)C(=O)O | 125 (≈ 282 µM)
28 | CCC[C@H](NC(=O)[C@H](CNC(=O)/C=C/C(=O)OC)NC(=O)[C@@H](N)CCC)C(=O)O | 125 (≈ 302 µM)
29 | COC(=O)/C=C/C(=O)NC[C@H](N)C(=O)N[C@@H](CCSC)C(=O)N[C@@H](C)C(=O)O | 50 (≈ 119 µM)
30 | COC(=O)/C=C/C(=O)NC[C@H](NC(=O)[C@H](CCSC)NC(=O)[C@H](CCSC)NC(=O)[C@@H](N)CNC(=O)/C=C/C(=O)OC)C(=O)O | 75 (≈ 111 µM)
31 | CCC[C@H](NC(=O)[C@@H](N)CCSC)C(=O)N[C@@H](CNC(=O)/C=C/C(=O)OC)C(=O)O | 130 (≈ 291 µM)

Test system: Saccharomyces cerevisiae
Experiment: In vitro antifungal activity against Saccharomyces cerevisiae ATCC 9763.
Type: functional

Row | Structure (SMILES) | MIC [µg/mL]
32 | COC(=O)/C=C/C(=O)NC[C@H](NC(=O)[C@@H](N)CCSC)C(=O)N[C@@H](CCSC)C(=O)O | 50 (≈ 104 µM)
33 | COC(=O)/C=C/C(=O)NC[C@H](N)C(=O)N[C@@H](CCSC)C(=O)N[C@@H](C)C(=O)O | 15 (≈ 35.8 µM)
34 | COC(=O)/C=C/C(=O)NC[C@H](NC(=O)[C@H](CCSC)NC(=O)[C@H](CCSC)NC(=O)[C@@H](N)CNC(=O)/C=C/C(=O)OC)C(=O)O | 75 (≈ 111 µM)
35 | CCC[C@H](NC(=O)[C@@H](N)CCSC)C(=O)N[C@@H](CNC(=O)/C=C/C(=O)OC)C(=O)O | 7.5 (≈ 16.8 µM)
